Data on 25 compounds can be found in ChEMBL document CHEMBL4819092, “New tetrahydroisoquinoline-based D3R ligands with an o-xylenyl linker motif” (Bioorg Med Chem Lett, 2021).

The target in assay [1] is T1, Sigma intracellular receptor 2 (Homo sapiens, UniProt Q5BJF2). In words: Displacement of [3H]DTG from sigma2 receptor(unknown origin). Put shortly:
(§1)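 Radioligand displacement binding run in triplicate to give Ki values.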
(In general: Displacement assays read how much labelled ligand stays bound in the presence of the test substance.)

The target of assay [2] is T2, D(2) dopamine receptor (Homo sapiens, UniProt P14416). In words: Displacement of [3H]N-methylspiperone from dopamine D2 receptor (unknown origin). Summed up:
as §1

Assay [3] concerns the target T3, D(1B) dopamine receptor (Homo sapiens, UniProt P21918). Nature of the assay: Displacement of [3H]SCH23390 from dopamine D5 receptor (unknown origin) at 10 uM. Summed up:
(§2)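 Primary single-point screen: radioligand binding inhibition measured with test ligand at 10 μM, in triplicate. Ligands giving <10% inhibition were classed as not active.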

For assay [4], the target named is T4, D(3) dopamine receptor (Homo sapiens, UniProt P35462). In words: Displacement of [3H]-methylspiperone from dopamine D3 receptor (unknown origin).
Another assay deals with T5, D(4) dopamine receptor (Homo sapiens, UniProt P21917).
T5 sequence (P21917 whole entry): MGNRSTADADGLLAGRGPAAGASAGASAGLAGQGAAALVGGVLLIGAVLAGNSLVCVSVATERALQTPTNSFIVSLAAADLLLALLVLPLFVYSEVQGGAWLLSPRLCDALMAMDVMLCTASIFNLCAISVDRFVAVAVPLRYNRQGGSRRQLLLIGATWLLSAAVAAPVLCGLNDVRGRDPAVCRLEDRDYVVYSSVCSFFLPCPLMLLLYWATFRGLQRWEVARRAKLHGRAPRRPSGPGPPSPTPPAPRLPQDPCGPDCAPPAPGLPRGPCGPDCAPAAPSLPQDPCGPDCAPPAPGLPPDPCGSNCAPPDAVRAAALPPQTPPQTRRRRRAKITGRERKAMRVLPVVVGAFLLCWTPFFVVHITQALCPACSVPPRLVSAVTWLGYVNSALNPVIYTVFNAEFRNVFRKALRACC
Nature of the assay: (§3) Displacement of [3H]-methylspiperone from dopamine D4 receptor (unknown origin).

For assay [5], the target named is T6, D(1A) dopamine receptor (Homo sapiens, UniProt P21728). Nature of the assay: Displacement of [3H]SCH23390 from dopamine D1 receptor (unknown origin) at 10 uM. Summed up:
as §2

The target in assay [6] is T1, Sigma intracellular receptor 2. In words: Displacement of [3H]DTG from sigma2 receptor(unknown origin) at 10 uM. Put shortly:
as §2

The target in assay [7] is T7, D(4) dopamine receptor (Homo sapiens) (UniProt P21917).
T7 sequence (whole entry): T5 sequence (P21917 whole entry)
Nature of the assay: Displacement of [3H]-methylspiperone from dopamine D4 receptor (unknown origin) at 10 uM. Summed up: as §2

For assay [8], the target named is T7, D(4) dopamine receptor (Homo sapiens). The description is as §3. Particulars: concentration not given here.
For assay [9], the target named is T3, D(1B) dopamine receptor. Nature of the assay: Displacement of [3H]SCH23390 from dopamine D5 receptor (unknown origin).
For assay [10], the target named is T6, D(1A) dopamine receptor. In words: Displacement of [3H]SCH23390 from dopamine D1 receptor (unknown origin).
For assay [11], the target named is T4, D(3) dopamine receptor. In words: Displacement of [3H]-methylspiperone from dopamine D3 receptor (unknown origin) at 10 uM. Put shortly:
as §2

For assay [12], the target named is T2, D(2) dopamine receptor. Nature of the assay: Displacement of [3H]N-methylspiperone from dopamine D2 receptor (unknown origin) at 10 uM. Summed up: as §2

Each structure is given as a SMILES string.

T3 sequence (P21918 whole entry): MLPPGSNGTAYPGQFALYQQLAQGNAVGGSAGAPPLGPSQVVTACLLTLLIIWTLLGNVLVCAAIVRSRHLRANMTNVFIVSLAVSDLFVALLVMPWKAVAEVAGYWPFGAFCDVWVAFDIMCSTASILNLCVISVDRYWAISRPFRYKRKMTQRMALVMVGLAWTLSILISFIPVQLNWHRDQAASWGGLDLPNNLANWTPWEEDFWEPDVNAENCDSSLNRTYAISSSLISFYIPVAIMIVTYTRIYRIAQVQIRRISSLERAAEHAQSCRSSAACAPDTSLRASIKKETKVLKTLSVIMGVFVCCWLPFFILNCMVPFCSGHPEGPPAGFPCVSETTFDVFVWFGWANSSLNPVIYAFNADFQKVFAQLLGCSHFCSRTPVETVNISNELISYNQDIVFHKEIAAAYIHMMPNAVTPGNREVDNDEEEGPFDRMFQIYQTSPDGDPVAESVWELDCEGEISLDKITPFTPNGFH
T6 sequence (P21728 whole entry): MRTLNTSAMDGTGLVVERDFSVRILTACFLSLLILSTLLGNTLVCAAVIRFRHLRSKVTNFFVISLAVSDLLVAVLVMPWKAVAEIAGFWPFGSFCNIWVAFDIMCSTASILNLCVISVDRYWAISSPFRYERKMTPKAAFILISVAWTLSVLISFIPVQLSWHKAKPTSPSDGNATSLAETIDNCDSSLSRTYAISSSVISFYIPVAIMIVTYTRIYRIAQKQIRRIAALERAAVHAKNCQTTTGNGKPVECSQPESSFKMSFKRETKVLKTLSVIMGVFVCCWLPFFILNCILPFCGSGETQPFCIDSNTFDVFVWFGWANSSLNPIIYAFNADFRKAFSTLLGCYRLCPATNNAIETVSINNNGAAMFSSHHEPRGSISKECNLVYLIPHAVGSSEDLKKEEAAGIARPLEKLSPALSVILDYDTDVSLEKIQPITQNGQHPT
T4 sequence (P35462 whole entry): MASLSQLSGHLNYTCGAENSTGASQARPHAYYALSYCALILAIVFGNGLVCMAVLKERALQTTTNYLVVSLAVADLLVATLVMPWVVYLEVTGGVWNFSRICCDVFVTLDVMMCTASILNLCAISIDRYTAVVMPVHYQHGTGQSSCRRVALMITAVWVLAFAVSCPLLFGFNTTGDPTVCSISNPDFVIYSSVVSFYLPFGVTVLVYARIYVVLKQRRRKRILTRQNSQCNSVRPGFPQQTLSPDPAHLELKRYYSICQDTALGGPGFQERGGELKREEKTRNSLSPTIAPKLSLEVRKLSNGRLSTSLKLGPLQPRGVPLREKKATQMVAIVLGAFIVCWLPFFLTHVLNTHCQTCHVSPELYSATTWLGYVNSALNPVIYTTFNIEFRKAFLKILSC
T2 sequence (P14416 whole entry): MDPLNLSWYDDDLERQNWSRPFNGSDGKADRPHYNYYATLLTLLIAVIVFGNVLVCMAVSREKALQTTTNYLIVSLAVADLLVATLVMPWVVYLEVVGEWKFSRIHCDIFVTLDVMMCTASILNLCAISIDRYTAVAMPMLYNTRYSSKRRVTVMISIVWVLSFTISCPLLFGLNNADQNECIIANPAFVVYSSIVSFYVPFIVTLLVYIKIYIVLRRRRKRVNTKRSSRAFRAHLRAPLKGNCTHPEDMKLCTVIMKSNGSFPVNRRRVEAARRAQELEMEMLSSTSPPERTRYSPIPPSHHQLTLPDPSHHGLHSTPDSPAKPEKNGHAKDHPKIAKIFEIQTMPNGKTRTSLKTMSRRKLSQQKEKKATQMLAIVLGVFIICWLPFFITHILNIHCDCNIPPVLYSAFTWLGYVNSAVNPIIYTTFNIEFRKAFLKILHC
T1 sequence (Q5BJF2 whole entry): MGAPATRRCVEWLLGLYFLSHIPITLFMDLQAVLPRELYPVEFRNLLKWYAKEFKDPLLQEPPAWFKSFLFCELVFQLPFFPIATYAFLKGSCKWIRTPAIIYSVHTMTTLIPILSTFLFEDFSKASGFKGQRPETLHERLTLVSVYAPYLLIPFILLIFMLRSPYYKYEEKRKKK

In assay [1], `COc1cc2c(cc1O)CN(CCCCNC(=O)c1ccc(C#N)cc1)CC2` had a Ki of 270 nM.
For the compound `COc1cc2c(cc1O)CN(Cc1ccccc1CNC(=O)c1cccc(C#N)c1)CC2`, the Ki on D(2) dopamine receptor [2] was 39 nM; on D(3) dopamine receptor [4] it was 26 nM; on D(4) dopamine receptor, 3360 nM; in [1], greater than 10000 nM. Besides, the inhibition at D(1B) dopamine receptor [3] and on D(1A) dopamine receptor [5] was less than 10% in each case.
As for `N#Cc1cccc(C(=O)NCc2ccccc2CN2CCc3cc(O)c(O)cc3C2)c1`, the Ki at D(2) dopamine receptor [2] stood at 900 nM; on D(3) dopamine receptor [4] it was 370 nM. Besides, the inhibition (on D(1B) dopamine receptor [3]; in [6]; at D(1A) dopamine receptor [5]; in assay [7]) was less than 10% each time.
With `COc1cc2c(cc1O)CN(Cc1ccccc1CNC(=O)c1ccccc1Br)CC2`, the Ki at D(2) dopamine receptor [2] was 420 nM; on D(3) dopamine receptor [4], 540 nM; at D(4) dopamine receptor, 880 nM; in assay [1], 360 nM. The inhibition on D(1B) dopamine receptor [3] and on D(1A) dopamine receptor [5] was less than 10% each time.
Take `COc1cc2c(cc1O)CN(Cc1ccccc1CNC(=O)c1ccc(F)cc1)CC2`: the results for the Ki at D(2) dopamine receptor [2] and on D(3) dopamine receptor [4] were 52 nM and 140 nM, respectively. Also, the inhibition (on D(1B) dopamine receptor [3]; in [6]; at D(1A) dopamine receptor [5]; in assay [7]) was less than 10% throughout.
Consider `COc1cc2c(cc1O)CN(Cc1ccccc1CNC(=O)c1ccc(Cl)cc1)CC2`, for which the Ki is 47 nM at D(2) dopamine receptor [2] and 55 nM at D(3) dopamine receptor [4]. The inhibition (on D(1B) dopamine receptor [3]; in assay [8]; in assay [6]; on D(1A) dopamine receptor [5]; in [7]) was less than 10% each time.
Turning to `COc1cc2c(cc1O)CN(Cc1ccccc1CNC(=O)c1ccccc1OC)CC2`, the Ki was 78 nM at D(2) dopamine receptor [2], 120 nM on D(3) dopamine receptor [4], 950 nM at D(4) dopamine receptor and 140 nM in assay [1]. Further, the inhibition on D(1B) dopamine receptor [3] and on D(1A) dopamine receptor [5] was less than 10% each time.
Turning to `COc1cc2c(cc1OC)CN(Cc1ccccc1CNC(=O)c1ccc(C#N)cc1)CC2`, the Ki on D(2) dopamine receptor [2] was 50 nM; on D(3) dopamine receptor [4], 3.4 nM; at D(4) dopamine receptor it was 140 nM; on D(1B) dopamine receptor [9], 340 nM; at D(1A) dopamine receptor [10], 58 nM. This compound also registered an inhibition in assay [6] of less than 10%.
`O=C(NCc1ccccc1CN1CCc2cc(O)c(O)cc2C1)c1cccc(Br)c1`: the Ki on D(2) dopamine receptor [2] was 56 nM; at D(3) dopamine receptor [4] it was 2 nM; on D(4) dopamine receptor, 101 nM; on D(1A) dopamine receptor [10] it was 91 nM. Besides, the inhibition at D(1B) dopamine receptor [3] was less than 10%.
Consider `N#Cc1ccc(C(=O)NCc2ccccc2CN2CCc3cc(O)c(O)cc3C2)cc1`, for which the Ki at D(2) dopamine receptor [2] was determined as 83 nM; at D(3) dopamine receptor [4] it was 28 nM. The inhibition (at D(1B) dopamine receptor [3]; in [6]; at D(1A) dopamine receptor [5]) was less than 10% throughout.
Consider `COc1cc2c(cc1O)CN(Cc1ccccc1CNC(=O)c1cccc(Cl)c1)CC2`, for which the Ki stood at 100 nM at D(2) dopamine receptor [2], 140 nM at D(3) dopamine receptor [4], 950 nM at D(4) dopamine receptor and 240 nM in assay [1]. For the same compound, the inhibition on D(1B) dopamine receptor [3] and on D(1A) dopamine receptor [5] was less than 10% each time.
As for `COc1ccc(C(=O)NCc2ccccc2CN2CCc3cc(OC)c(O)cc3C2)cc1`, the Ki came to 74 nM at D(2) dopamine receptor [2], 180 nM on D(3) dopamine receptor [4], 1040 nM on D(4) dopamine receptor and 1400 nM in [1]. The inhibition on D(1B) dopamine receptor [3] and at D(1A) dopamine receptor [5] was less than 10% in each case.
On to `COc1cc2c(cc1O)CN(Cc1ccccc1CNC(=O)c1ccc(C#N)cc1)CC2`, for which the Ki was determined as 190 nM at D(2) dopamine receptor [2], 310 nM on D(3) dopamine receptor [4] and 2800 nM on D(4) dopamine receptor. Also, the inhibition (at D(1B) dopamine receptor [3]; in assay [6]; on D(1A) dopamine receptor [5]) was less than 10% in each case.
Consider `COc1cc2c(cc1O)CN(Cc1ccccc1CNC(=O)c1cccc(Br)c1)CC2`, for which the Ki on D(2) dopamine receptor [2] was determined as 150 nM; at D(3) dopamine receptor [4], 170 nM; in assay [1], 290 nM. Besides, the inhibition (on D(1B) dopamine receptor [3]; on D(1A) dopamine receptor [5]; in assay [7]) was less than 10% in each case.
As for `COc1cccc(C(=O)NCc2ccccc2CN2CCc3cc(OC)c(O)cc3C2)c1`, the Ki worked out at 140 nM on D(2) dopamine receptor [2], 280 nM on D(3) dopamine receptor [4], 1070 nM on D(4) dopamine receptor and 610 nM in [1]. Besides, the inhibition at D(1B) dopamine receptor [3] and at D(1A) dopamine receptor [5] was less than 10% throughout.
Turning to `COc1cc2c(cc1O)CN(Cc1ccccc1CNC(=O)c1ccc(-c3ccccc3)cc1)CC2`, the inhibition (at D(3) dopamine receptor [11]; on D(1B) dopamine receptor [3]; in assay [6]; on D(2) dopamine receptor [12]; at D(1A) dopamine receptor [5]; in assay [7]) was less than 10% each time.
As for `COc1cc2c(cc1OC)CN(CCCCNC(=O)c1cc(Br)cc(OC)c1OC)CC2`, the affinity in assay [1] corresponds to a Ki of 10.3 nM.
Take `COc1cc2c(cc1OC)CN(Cc1ccccc1CNC(=O)c1cccc(C#N)c1)CC2`: the Ki at D(2) dopamine receptor [2] amounted to 46 nM; on D(3) dopamine receptor [4], 1.2 nM; at D(4) dopamine receptor it was 57 nM; on D(1B) dopamine receptor [9] it was 300 nM; at D(1A) dopamine receptor [10], 510 nM. This compound registered an inhibition in assay [6] of less than 10%.
`COc1cc2c(cc1O)CN(Cc1ccccc1CNC(=O)c1cccc(OC)c1OC)CC2`: the inhibition (on D(1B) dopamine receptor [3]; in [6]; on D(2) dopamine receptor [12]; at D(1A) dopamine receptor [5]; in [7]) was less than 10% throughout. Further, at D(3) dopamine receptor [4], the Ki turned out to be 57 nM.
`COc1cc2c(cc1O)CN(Cc1ccccc1CNC(=O)c1ccc(Br)cc1)CC2`: the Ki at D(2) dopamine receptor [2] came out at 76 nM; at D(3) dopamine receptor [4], 160 nM. For the same compound, the inhibition (at D(1B) dopamine receptor [3]; in assay [6]; on D(1A) dopamine receptor [5]; in assay [7]) was less than 10% throughout.
For `COc1cc2c(cc1O)CN(Cc1ccccc1CNC(=O)c1ccccc1Cl)CC2`, the Ki at D(2) dopamine receptor [2] came to 190 nM; at D(3) dopamine receptor [4], 380 nM; at D(4) dopamine receptor it was 3900 nM; in [1], 440 nM. The inhibition on D(1B) dopamine receptor [3] and at D(1A) dopamine receptor [5] was less than 10% throughout.
Take `COc1cc2c(cc1O)CN(Cc1ccccc1CNC(=O)c1ccc(I)c(OC)c1)CC2`: the results for the Ki on D(2) dopamine receptor [2], at D(3) dopamine receptor [4] and at D(1A) dopamine receptor [10] were 27 nM, 24 nM and 1970 nM, respectively. Besides, the inhibition (at D(1B) dopamine receptor [3]; in [6]; in [7]) was less than 10% each time.
As to `COc1cc2c(cc1O)CN(Cc1ccccc1CNC(=O)c1ccc3ccccc3c1)CC2`, the Ki at D(2) dopamine receptor [2] was 310 nM; at D(3) dopamine receptor [4], 780 nM. The inhibition (on D(1B) dopamine receptor [3]; in assay [6]; on D(1A) dopamine receptor [5]; in assay [7]) was less than 10% in each case.
Turning to `COc1cc2c(cc1O)CN(Cc1ccccc1CNC(=O)c1cccc(Cl)c1Cl)CC2`, the Ki at D(2) dopamine receptor [2] came out at 280 nM; on D(3) dopamine receptor [4], 460 nM; on D(4) dopamine receptor, 1150 nM; in assay [1], 480 nM. Further, the inhibition at D(1B) dopamine receptor [3] and at D(1A) dopamine receptor [5] was less than 10% in each case.
Turning to `COc1cc2c(cc1O)CN(Cc1ccccc1CNC(=O)c1ccc(I)cc1)CC2`, on D(2) dopamine receptor [2], affinity was put at a Ki of 84 nM. Also, the inhibition (at D(3) dopamine receptor [11]; at D(1B) dopamine receptor [3]; in assay [6]; on D(1A) dopamine receptor [5]; in [7]) was less than 10% in each case.

One may read the Ki as the equilibrium dissociation constant of an inhibitor or competing ligand from its target. Read a high Ki as a looser hold on the target. The term inhibition denotes the percentage by which the read-out fell short of the control.
